Data reported in the M2OR odorant receptor database.

Assays:
Settings in all cases: stereoisomer not certain
[1] = target: T1, Or1m1 (Mus musculus) (UniProt Q8VFM9)
T1 sequence (whole entry): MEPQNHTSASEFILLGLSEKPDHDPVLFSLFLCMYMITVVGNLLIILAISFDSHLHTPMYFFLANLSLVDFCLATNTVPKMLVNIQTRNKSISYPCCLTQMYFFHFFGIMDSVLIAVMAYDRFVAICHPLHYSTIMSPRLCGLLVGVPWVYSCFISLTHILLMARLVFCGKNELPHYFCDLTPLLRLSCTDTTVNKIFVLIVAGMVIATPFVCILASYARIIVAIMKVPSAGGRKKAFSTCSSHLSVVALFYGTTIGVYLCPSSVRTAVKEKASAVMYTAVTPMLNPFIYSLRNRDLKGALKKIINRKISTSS
Summary of the method: (§1)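 Assay methods differ from source to source, frequently being transient luciferase assays in mammalian cell lines. For each receptor–molecule pair, the label responsive (active) applies when the original authors judged the measured signal statistically different from baseline, and non-responsive (inactive) applies otherwise.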

[2] = target: T2, Or5ar1 (Mus musculus) (UniProt Q8VGS3)
T2 sequence (whole entry): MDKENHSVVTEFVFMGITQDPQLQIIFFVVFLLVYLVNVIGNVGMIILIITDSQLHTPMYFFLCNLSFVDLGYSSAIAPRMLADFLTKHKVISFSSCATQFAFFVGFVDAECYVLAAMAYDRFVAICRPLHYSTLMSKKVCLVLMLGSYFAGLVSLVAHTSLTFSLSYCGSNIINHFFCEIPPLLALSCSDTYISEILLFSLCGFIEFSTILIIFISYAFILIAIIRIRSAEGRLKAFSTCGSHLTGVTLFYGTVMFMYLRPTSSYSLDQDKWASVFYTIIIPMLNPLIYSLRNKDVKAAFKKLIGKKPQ
Summary of the method: as §1

[3] = target: T3, UniProt A2ATE5
T3 sequence (whole entry): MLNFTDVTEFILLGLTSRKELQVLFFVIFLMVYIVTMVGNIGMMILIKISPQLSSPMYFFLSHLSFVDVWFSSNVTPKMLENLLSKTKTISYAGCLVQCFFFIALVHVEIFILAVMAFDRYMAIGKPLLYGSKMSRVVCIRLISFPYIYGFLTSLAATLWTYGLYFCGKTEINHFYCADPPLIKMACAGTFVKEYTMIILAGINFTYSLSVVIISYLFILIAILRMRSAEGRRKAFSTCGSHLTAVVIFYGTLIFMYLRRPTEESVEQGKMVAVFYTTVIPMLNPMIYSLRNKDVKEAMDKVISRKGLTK
Summary of the method: as §1

[4] = target: T4, UniProt A2AVB0
T4 sequence (whole entry): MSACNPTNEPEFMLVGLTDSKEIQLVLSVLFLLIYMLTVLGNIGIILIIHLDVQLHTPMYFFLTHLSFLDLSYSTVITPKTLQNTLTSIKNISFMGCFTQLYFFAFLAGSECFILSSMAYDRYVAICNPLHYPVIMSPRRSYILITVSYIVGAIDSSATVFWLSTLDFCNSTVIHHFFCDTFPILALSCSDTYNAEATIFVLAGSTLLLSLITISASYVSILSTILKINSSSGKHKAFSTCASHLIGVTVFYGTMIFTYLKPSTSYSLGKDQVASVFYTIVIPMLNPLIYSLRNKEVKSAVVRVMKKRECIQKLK
Summary of the method: as §1

[5] = target: Or5an6 (Mus musculus) (UniProt Q8VFV4)
Summary of the method: as §1

Measured: odorant receptor agonist call

Chain of Or5an6 (Mus musculus) (Q8VFV4 whole entry): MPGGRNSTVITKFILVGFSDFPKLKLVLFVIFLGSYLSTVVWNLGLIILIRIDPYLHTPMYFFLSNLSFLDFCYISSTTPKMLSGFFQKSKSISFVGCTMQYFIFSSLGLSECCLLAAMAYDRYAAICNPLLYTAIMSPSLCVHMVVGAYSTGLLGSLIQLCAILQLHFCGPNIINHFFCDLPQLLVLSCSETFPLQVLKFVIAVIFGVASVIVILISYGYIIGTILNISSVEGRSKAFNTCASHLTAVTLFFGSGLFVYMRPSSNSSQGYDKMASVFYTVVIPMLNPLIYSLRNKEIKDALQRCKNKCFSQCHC

Cc1ccc(OC(=O)Cc2ccccc2)cc1
not listed: [5]
inactive: all other assays above

Oc1ccccc1Br
not listed: [5]
inactive: all other assays above

O=Cc1ccccc1
not listed: [5]
inactive: all other assays above

CC(=O)c1cc(C(C)(C)C)cc2c1CCC2(C)C
active: [5]
